Laboratory results taken from ChEMBL document CHEMBL1795280, “Design, synthesis and activity of a potent, selective series of N-aryl pyridinone inhibitors of p38 kinase” (Bioorg Med Chem Lett, 2011).
Activity calls are given as the source filed them. No cut-off for these calls is given here.

Assays:
[1] = biological target: T1, Mitogen-activated protein kinase 14 (Homo sapiens, UniProt Q16539); assay: Inhibition of p38alpha assessed as phosphorylation of […] after 60 mins by fluorescence assay
Method in brief: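 Cascade assay in which activated p38α (6 pM final) activates unactivated MK2 (1 nM), which phosphorylates FITC-labelled Hsp27 peptide (1 nM) with […]. Inhibitor 0.2–10,000 nM. Room temperature, 60 min, EDTA quench. Phospho-peptide quantified by Caliper LabChip; IC50.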

[2] = biological target: Epidermal growth factor receptor (Homo sapiens) (UniProt P00533); assay: Inhibition of EGFR at 10 uM
[3] = biological target: Mitogen-activated protein kinase 12 (Homo sapiens) (UniProt P53778); assay: Inhibition of p38-gamma at 10 uM
[4] = Metabolic stability in human liver microsomes assessed as compound remaining at 2 uM after 45 mins by LC/MS analysis; type: ADME, Microsome; settings: read-out: Stability
[5] = biological target: Aurora kinase A (Homo sapiens) (UniProt O14965); assay: Inhibition of AURKA at 10 uM
[6] = Solubility of the compound; type: physicochemical
[7] = biological target: Mitogen-activated protein kinase 11 (Homo sapiens) (UniProt Q15759); assay: Inhibition of p38beta at 10 uM
[8] = biological target: Tyrosine-protein kinase BTK (Homo sapiens) (UniProt Q06187); assay: Inhibition of BTK at 10 uM
[9] = Metabolic stability in rat liver microsomes assessed as compound remaining at 2 uM after 45 mins by LC/MS analysis; type: ADME, Microsome; settings: read-out: Stability
[10] = biological target: Rho-associated protein kinase 2 (Homo sapiens) (UniProt O75116); assay: Inhibition of ROCK2 at 10 uM
[11] = Inhibition of JNK at 10 uM
[12] = Half life in iv and po dosed Sprague-Dawley rat; type: ADME, organism-based; settings: in vivo
[13] = biological target: T1, Mitogen-activated protein kinase 14; assay: Inhibition of p38alpha at 10 uM
[14] = biological target: Tyrosine-protein kinase JAK1 (Homo sapiens) (UniProt P23458); assay: Inhibition of JAK1 at 10 uM
[15] = Bioavailability in iv and po dosed Sprague-Dawley rat; type: ADME, organism-based; settings: in vivo
[16] = biological target: Serine/threonine-protein kinase mTOR (Homo sapiens) (UniProt P42345); assay: Inhibition of mTOR at 10 uM
[17] = biological target: RAF proto-oncogene serine/threonine-protein kinase (Homo sapiens) (UniProt P04049); assay: Inhibition of c-RAF at 10 uM
[18] = biological target: Mitogen-activated protein kinase 3 (Homo sapiens) (UniProt P27361); assay: Inhibition of ERK1 at 10 uM
[19] = biological target: Cyclin-dependent kinase 2 (Homo sapiens) (UniProt P24941); assay: Inhibition of CDK2 at 10 uM
[20] = biological target: Tyrosine-protein kinase JAK3 (Homo sapiens) (UniProt P52333); assay: Inhibition of JAK3 at 10 uM
[21] = biological target: Tyrosine-protein kinase Lck (Homo sapiens) (UniProt P06239); assay: Inhibition of LCK at 10 uM
[22] = biological target: Mitogen-activated protein kinase 13 (Homo sapiens) (UniProt O15264); assay: Inhibition of p38delta at 10 uM
[23] = biological target: Dual specificity mitogen-activated protein kinase kinase 1 (Homo sapiens) (UniProt Q02750); assay: Inhibition of MEK1 at 10 uM
Rattus norvegicus [24] = assay: Antiarthritic activity in Lewis rat assessed as inhibition of streptococal cell wall-induced increase of paw volume at 60 mg/kg, po qd for 10 days administered 10 days after streptococal cell wall challenge by displacement plethysmometer analysis; type: functional; settings: 240 h
Method in brief: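 Female Lewis rats given intraperitoneal group A streptococcal cell wall peptidoglycan-polysaccharide ([…] bodyweight). Only animals developing the acute phase were treated. Oral gavage (0.5 mL) daily from day 10 to day 21 post-SCW, with methylcellulose/Tween 20 vehicle as comparison. Four to eight animals per group, two paw volumes per animal. Paw volume measured on day 21 by water displacement plethysmometer.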

[25] = biological target: Vascular endothelial growth factor receptor 1 (Homo sapiens) (UniProt P17948); assay: Inhibition of FLT1 at 10 uM
[26] = Inhibition of PDGFR at 10 uM
[27] = biological target: Rho-associated protein kinase 1 (Homo sapiens) (UniProt Q13464); assay: Inhibition of ROCK1 at 10 uM
[28] = biological target: Vascular endothelial growth factor receptor 2 (Homo sapiens) (UniProt P35968); assay: Inhibition of VEGFR2 at 10 uM
[29] = biological target: Inhibitor of nuclear factor kappa-B kinase subunit beta (Homo sapiens) (UniProt O14920); assay: Inhibition of IKK-beta at 10 uM
[30] = Clearance in iv and po dosed Sprague-Dawley rat; type: ADME, organism-based; settings: in vivo
[31] = biological target: Tyrosine-protein kinase JAK2 (Homo sapiens) (UniProt O60674); assay: Inhibition of JAK2 at 10 uM
[32] = biological target: MAP kinase-activated protein kinase 2 (Homo sapiens) (UniProt P49137); assay: Inhibition of MK2 at 10 uM
PBMC = assay: Antiinflammatory activity in human PBMC assessed as inhibition of LPS-induced TNFalpha production treated 1 hr before LPS challenge measured after 18 hrs; type: functional, cell-based
Method in brief: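 PBMCs isolated by Ficoll from heparinized blood of two healthy donors, in DMEM with 5% endotoxin-free FBS, 2.5 × 10⁵ cells/well. Pretreated 1 h with compound (0.0001–25 µM range), then stimulated 18 h with 22 ng/ml LPS. Final DMSO 0.25%. Secreted TNFα measured by MSD; IC50 reported.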

Rattus norvegicus [33] = assay: Antiinflammatory activity in Lewis rat assessed as inhibition of LPS-induced TNFalpha production at 5 mg/kg, po administered 4 hrs before LPS challenge by ELISA; type: functional
Method in brief: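 Adult male Lewis rats (225–250 g), fasted 18 h with free access to water. Compound or vehicle given by oral gavage (1 mL). LPS (E. coli 0111:B4) given 1 mg/kg i.v. in saline 2, 4 or 6 h later. Serum taken by cardiac puncture 90 min after LPS. TNFα quantified against a recombinant rat TNF standard curve with a four-parameter fit. Two vehicle groups per experiment, three experiments.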

[34] = biological target: High affinity nerve growth factor receptor (Homo sapiens) (UniProt P04629); assay: Inhibition of TRKA at 10 uM
[35] = biological target: Tyrosine-protein kinase ZAP-70 (Homo sapiens) (UniProt P43403); assay: Inhibition of ZAP70 at 10 uM
[36] = biological target: Non-receptor tyrosine-protein kinase TYK2 (Homo sapiens) (UniProt P29597); assay: Inhibition of TYK2 at 10 uM
[37] = biological target: Interleukin-1 receptor-associated kinase 4 (Homo sapiens) (UniProt Q9NWZ3); assay: Inhibition of IRAK4 at 10 uM
[38] = Bioavailability in Sprague-Dawley rat at 5 mg/kg, po; type: ADME, organism-based; settings: in vivo
[39] = Bioavailability in Sprague-Dawley rat po as suspension; settings: in vivo

T1 sequence (Q16539 whole entry): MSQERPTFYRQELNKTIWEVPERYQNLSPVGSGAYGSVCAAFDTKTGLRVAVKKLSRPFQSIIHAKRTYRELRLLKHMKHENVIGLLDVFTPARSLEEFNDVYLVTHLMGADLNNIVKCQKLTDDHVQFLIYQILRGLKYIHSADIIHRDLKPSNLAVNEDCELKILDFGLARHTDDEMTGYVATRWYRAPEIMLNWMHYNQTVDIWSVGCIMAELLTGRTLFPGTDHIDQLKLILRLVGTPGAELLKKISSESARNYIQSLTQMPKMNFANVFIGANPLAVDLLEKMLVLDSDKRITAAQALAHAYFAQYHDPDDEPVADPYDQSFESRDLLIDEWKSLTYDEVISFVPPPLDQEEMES
Sequence of Aurora kinase A (Homo sapiens) (O14965 whole entry): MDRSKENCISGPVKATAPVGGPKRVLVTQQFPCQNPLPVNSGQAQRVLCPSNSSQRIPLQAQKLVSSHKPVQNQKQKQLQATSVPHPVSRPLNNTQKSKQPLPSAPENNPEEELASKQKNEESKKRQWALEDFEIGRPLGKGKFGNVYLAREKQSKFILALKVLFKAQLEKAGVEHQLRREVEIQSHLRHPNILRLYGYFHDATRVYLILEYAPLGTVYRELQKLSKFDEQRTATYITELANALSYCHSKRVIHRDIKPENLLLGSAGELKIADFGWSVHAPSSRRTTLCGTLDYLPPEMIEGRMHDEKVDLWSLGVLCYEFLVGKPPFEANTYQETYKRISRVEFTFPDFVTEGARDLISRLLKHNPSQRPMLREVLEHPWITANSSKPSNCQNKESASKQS
Sequence of Mitogen-activated protein kinase 11 (Homo sapiens) (Q15759 whole entry): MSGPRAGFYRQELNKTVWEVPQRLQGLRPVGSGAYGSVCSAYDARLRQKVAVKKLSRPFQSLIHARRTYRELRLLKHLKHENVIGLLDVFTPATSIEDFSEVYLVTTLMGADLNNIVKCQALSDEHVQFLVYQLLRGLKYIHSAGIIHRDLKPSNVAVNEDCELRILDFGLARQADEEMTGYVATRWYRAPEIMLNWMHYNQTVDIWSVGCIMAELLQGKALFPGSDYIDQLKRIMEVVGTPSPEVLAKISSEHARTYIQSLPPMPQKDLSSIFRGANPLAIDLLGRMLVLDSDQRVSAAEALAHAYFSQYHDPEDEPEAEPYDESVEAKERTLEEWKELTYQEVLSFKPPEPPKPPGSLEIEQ
Sequence of Non-receptor tyrosine-protein kinase TYK2 (Homo sapiens) (P29597 whole entry): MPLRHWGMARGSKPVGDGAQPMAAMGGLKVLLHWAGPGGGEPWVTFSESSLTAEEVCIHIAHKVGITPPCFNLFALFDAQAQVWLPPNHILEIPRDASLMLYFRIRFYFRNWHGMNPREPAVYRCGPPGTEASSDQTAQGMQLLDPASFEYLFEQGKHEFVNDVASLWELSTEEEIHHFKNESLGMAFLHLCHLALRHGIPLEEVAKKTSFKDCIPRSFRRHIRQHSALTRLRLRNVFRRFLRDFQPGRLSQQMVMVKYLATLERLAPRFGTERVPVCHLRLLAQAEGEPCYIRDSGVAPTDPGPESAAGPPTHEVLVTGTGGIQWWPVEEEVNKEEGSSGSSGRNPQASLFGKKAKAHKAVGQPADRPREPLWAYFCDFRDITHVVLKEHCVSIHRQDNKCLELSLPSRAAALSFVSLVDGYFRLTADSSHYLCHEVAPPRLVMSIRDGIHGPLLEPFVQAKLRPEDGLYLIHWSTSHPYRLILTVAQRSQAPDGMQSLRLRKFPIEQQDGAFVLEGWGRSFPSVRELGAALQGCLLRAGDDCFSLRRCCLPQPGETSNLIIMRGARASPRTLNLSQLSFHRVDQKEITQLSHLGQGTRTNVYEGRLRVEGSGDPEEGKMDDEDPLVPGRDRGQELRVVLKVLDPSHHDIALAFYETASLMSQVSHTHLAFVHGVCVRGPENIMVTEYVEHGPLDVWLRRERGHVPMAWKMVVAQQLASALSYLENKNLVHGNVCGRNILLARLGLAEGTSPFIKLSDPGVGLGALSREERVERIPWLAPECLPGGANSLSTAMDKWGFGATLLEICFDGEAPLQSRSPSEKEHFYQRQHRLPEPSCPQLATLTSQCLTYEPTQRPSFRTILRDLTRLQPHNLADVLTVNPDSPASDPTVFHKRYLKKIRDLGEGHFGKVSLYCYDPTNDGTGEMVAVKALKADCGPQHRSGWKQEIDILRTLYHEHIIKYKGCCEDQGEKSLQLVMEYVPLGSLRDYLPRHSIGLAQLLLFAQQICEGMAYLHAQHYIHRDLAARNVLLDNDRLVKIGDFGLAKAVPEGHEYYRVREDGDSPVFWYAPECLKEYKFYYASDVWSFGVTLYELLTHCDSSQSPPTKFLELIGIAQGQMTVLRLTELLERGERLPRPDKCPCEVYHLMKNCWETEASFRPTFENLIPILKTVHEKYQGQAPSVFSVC
Sequence of MAP kinase-activated protein kinase 2 (Homo sapiens) (P49137 whole entry, looked up): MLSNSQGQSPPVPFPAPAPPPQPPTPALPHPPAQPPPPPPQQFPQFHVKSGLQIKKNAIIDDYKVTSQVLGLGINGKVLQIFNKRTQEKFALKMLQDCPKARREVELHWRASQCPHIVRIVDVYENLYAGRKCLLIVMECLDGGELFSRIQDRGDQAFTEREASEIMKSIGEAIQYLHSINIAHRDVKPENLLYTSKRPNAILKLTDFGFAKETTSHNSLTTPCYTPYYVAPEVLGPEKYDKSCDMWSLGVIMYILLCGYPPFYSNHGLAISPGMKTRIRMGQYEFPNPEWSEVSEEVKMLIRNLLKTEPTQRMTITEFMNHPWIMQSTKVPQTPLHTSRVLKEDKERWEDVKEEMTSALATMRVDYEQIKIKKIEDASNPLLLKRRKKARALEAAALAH
Sequence of Interleukin-1 receptor-associated kinase 4 (Homo sapiens) (Q9NWZ3 whole entry): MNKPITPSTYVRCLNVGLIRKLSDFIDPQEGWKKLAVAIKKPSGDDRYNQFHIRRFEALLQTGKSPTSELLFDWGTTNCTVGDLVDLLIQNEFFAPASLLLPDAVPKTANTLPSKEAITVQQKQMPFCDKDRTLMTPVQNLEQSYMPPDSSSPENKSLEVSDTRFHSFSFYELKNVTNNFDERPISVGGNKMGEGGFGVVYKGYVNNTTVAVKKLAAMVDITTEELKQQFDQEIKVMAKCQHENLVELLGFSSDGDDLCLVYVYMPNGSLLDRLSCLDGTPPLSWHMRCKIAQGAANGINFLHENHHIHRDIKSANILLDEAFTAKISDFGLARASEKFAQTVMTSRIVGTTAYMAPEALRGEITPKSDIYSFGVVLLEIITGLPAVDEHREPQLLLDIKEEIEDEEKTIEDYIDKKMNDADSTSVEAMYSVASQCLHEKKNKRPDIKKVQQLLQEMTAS
Sequence of Tyrosine-protein kinase JAK1 (Homo sapiens) (P23458 whole entry): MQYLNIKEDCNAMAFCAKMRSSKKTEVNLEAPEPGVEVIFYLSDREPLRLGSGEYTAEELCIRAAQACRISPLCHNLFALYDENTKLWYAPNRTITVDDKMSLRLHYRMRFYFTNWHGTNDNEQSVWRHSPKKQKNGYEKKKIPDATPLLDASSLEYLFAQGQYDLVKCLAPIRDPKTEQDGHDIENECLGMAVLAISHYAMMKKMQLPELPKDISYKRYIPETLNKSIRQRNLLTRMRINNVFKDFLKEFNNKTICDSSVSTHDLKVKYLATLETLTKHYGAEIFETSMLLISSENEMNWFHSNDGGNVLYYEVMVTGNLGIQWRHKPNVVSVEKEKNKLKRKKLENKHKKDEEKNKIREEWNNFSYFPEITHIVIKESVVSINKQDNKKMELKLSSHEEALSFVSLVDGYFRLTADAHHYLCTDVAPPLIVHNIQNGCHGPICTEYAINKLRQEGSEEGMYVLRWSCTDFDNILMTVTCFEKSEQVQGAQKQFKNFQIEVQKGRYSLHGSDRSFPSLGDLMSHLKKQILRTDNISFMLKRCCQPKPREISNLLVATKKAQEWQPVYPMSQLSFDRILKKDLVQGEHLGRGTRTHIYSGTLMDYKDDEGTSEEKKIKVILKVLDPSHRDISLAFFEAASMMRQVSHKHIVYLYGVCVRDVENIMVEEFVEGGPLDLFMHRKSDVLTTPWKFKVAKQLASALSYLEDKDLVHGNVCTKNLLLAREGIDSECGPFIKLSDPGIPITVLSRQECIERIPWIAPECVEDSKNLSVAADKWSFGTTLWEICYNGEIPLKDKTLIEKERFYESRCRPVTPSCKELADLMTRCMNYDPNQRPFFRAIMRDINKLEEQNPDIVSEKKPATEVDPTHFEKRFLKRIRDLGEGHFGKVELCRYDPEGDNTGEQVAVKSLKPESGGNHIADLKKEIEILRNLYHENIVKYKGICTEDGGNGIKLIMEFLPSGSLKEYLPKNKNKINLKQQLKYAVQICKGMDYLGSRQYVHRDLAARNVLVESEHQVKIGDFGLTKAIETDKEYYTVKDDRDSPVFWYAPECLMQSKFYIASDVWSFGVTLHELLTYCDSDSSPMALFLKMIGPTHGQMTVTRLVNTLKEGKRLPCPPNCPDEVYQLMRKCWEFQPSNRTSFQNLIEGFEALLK
Sequence of Mitogen-activated protein kinase 13 (Homo sapiens) (O15264 whole entry): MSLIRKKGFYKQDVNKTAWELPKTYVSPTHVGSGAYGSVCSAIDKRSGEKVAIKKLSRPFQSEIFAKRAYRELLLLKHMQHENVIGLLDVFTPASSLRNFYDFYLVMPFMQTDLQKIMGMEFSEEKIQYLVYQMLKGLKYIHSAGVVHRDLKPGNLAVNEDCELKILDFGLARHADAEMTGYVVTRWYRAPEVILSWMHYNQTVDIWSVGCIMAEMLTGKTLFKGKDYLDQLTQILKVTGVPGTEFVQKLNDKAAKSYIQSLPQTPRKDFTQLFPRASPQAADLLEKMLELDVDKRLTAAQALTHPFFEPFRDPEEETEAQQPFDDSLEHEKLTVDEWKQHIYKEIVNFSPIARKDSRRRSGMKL

## Cc1cc(OCc2ccc(F)cc2F)c(Br)c(=O)n1-c1c(Cl)cccc1Cl
[1]
  IC50: 1 nM

## O=c1c(Cl)c(OCc2ccc(F)cc2F)cc(CO)n1-c1c(F)cccc1F
[2]
  inhibition: < 50%
[3]
  inhibition: < 50%
[4]
  remaining at 0.75 h, 2 µM: 70%
[5]
  inhibition: < 50%
[6]
  solubility: < 10 µg/mL
[7]
  inhibition: Active
[8]
  inhibition: < 50%
[9]
  remaining at 0.75 h, 2 µM: 69%
[10]
  inhibition: < 50%
[11]
  inhibition: < 50%
[12]
  half-life: 1.5 h
[13]
  inhibition: Active
[14]
  inhibition: < 50%
[15]
  bioavailability: 32%
[16]
  inhibition: < 50%
[17]
  inhibition: < 50%
[18]
  inhibition: < 50%
[19]
  inhibition: < 50%
[20]
  inhibition: < 50%
[21]
  inhibition: < 50%
[22]
  inhibition: < 50%
[1]
  IC50: 8 nM
[23]
  inhibition: < 50%
Rattus norvegicus [24]
  inhibition in vivo at 60 mg/kg: 33%
[25]
  inhibition: < 50%
[26]
  inhibition: < 50%
[27]
  inhibition: < 50%
[28]
  inhibition: < 50%
[29]
  inhibition: < 50%
[30]
  clearance: 5.9 mL/min/kg
[31]
  inhibition: < 50%
[32]
  inhibition: < 50%
PBMC
  IC50: 45 nM
Rattus norvegicus [33]
  inhibition in vivo at 5 mg/kg: 81%
[34]
  inhibition: < 50%
[35]
  inhibition: < 50%
[36]
  inhibition: < 50%
[37]
  inhibition: < 50%

## Cc1cc(OCc2ccc(F)cc2F)c(Br)c(=O)n1-c1c(F)cc(OCC(N)=O)cc1F
[1]
  IC50: 3 nM

## Cc1cc(OCc2ccc(F)cc2F)c(Br)c(=O)n1-c1c(F)cc(O)cc1F
[1]
  IC50: 15 nM

## O=c1c(Br)c(OCc2ccc(F)cc2F)cc(CN2CCOCC2)n1-c1c(F)cccc1F
[1]
  IC50: 9 nM

## Cc1cc(OCc2ccc(F)cc2)c(Br)c(=O)n1-c1c(Cl)cccc1Cl
[1]
  IC50: 6 nM

## Cc1cc(OCc2ccc(F)cc2F)c(Br)c(=O)n1-c1ccc(CN)cc1
[1]
  IC50: 51 nM

## Cc1cc(OCc2ccc(F)cc2F)c(Br)c(=O)n1-c1ccc(CNC(=O)CN)cc1
[4]
  remaining at 0.75 h, 2 µM: 97%
[9]
  remaining at 0.75 h, 2 µM: 91%
[1]
  IC50: 15 nM
PBMC
  IC50: 118 nM
Rattus norvegicus [33]
  inhibition in vivo at 5 mg/kg: 64%

## Cc1cc(OCc2ccc(F)cc2F)c(Br)c(=O)n1-c1ccc(CNC(N)=O)cc1
[1]
  IC50: 142 nM

## Cc1cc(OCc2ccc(F)cc2F)c(Br)c(=O)n1-c1c(F)cc(OCCO)cc1F
[4]
  remaining at 0.75 h, 2 µM: 87%
[9]
  remaining at 0.75 h, 2 µM: 96%
[1]
  IC50: 7 nM
PBMC
  IC50: 61 nM
Rattus norvegicus [33]
  inhibition in vivo at 5 mg/kg: 44%

## Cc1cc(OCc2ccc(F)cc2F)c(Br)c(=O)n1-c1cccc(CNC(=O)CO)c1
[1]
  IC50: 175 nM

## Cc1cc(OCc2ccc(F)cc2F)c(Br)c(=O)n1-c1cccc(C(N)=O)c1
[38]
  bioavailability: 93%
[2]
  inhibition: < 50%
[3]
  inhibition: < 50%
[4]
  remaining at 0.75 h, 2 µM: 100%
[5]
  inhibition: < 50%
[6]
  solubility: < 10 µg/mL
[7]
  inhibition: Active
[8]
  inhibition: < 50%
[39]
  bioavailability: 7%
[9]
  remaining at 0.75 h, 2 µM: 97%
[10]
  inhibition: < 50%
[11]
  inhibition: < 50%
[12]
  half-life: 3.4 h
[13]
  inhibition: Active
[14]
  inhibition: < 50%
[16]
  inhibition: < 50%
[17]
  inhibition: < 50%
[18]
  inhibition: < 50%
[19]
  inhibition: < 50%
[20]
  inhibition: < 50%
[21]
  inhibition: < 50%
[22]
  inhibition: < 50%
[1]
  IC50: 12 nM
[23]
  inhibition: < 50%
Rattus norvegicus [24]
  inhibition in vivo at 60 mg/kg: 40%
[25]
  inhibition: < 50%
[26]
  inhibition: < 50%
[27]
  inhibition: < 50%
[28]
  inhibition: < 50%
[29]
  inhibition: < 50%
[30]
  clearance: 9.34 mL/min/kg
[31]
  inhibition: < 50%
[32]
  inhibition: < 50%
PBMC
  IC50: 64 nM
Rattus norvegicus [33]
  inhibition in vivo at 5 mg/kg: 89%
[34]
  inhibition: < 50%
[35]
  inhibition: < 50%
[36]
  inhibition: < 50%
[37]
  inhibition: < 50%

## Cc1cc(OCc2ccccc2)c(Br)c(=O)n1-c1c(Cl)cccc1Cl
[1]
  IC50: 30 nM

## Cc1cc(OCc2ccc(F)cc2F)c(Br)c(=O)n1-c1cccc(CN)c1
[1]
  IC50: 681 nM
